# Measured values from ChEMBL document CHEMBL4052614, “Novel 3',5'-diprenylated chalcones inhibited the proliferation of cancer cells in vitro by inducing cell apoptosis and arresting cell cycle phase” (Eur J Med Chem, 2017).
# The source made the active and inactive calls. No cut-off for these calls is given here.
# What was measured:
# K562 [1] = experiment: Growth inhibition of human K562 cells at 5 umol/L after 48 hrs by MTT assay relative to control; format: functional; settings: K562, 48 h, read-out: GI
# Summary of the method: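 Cells kept in DMEM/10% FBS at 37 °C, 5% CO2, seeded at 4×10^3–8×10^3 cells/well, 24 h attachment, then 48 h with compound at 5 µmol/L. MTT (5 mg/mL solution) added for 4 h at 37 °C, formazan taken up in DMSO, A490 read. Percent inhibition as mean ± SD of three independent experiments. Doxorubicin as positive control.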
# PC-3 [2] = experiment: Cytotoxicity against human PC3 cells after 48 hrs by MTT assay; format: functional, cell-based
# Summary of the method: (§1)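 Cells kept in DMEM/10% FBS at 37 °C, 5% CO2, seeded at 4×10^3–8×10^3 cells/well and left 24 h to adhere. Exposed 48 h to a range of concentrations. MTT (5 mg/mL solution) added for 4 h at 37 °C, formazan dissolved in DMSO, absorbance read at 490 nm. IC50 derived from concentration–inhibition relation. Doxorubicin as positive control.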
# K562 [3] = experiment: Cytotoxicity against human K562 cells after 48 hrs by MTT assay; format: functional, cell-based; summary of the method: as §1
# HEL [4] = experiment: Cytotoxicity against HEL cells after 48 hrs by MTT assay; format: functional, cell-based; settings: Homo sapiens; summary of the method: as §1
# PC-3 [5] = experiment: Induction of morphological changes in human PC3 cells assessed as increase in formation of apoptotic bodies at 5 umol/L after 48 hrs by inverted microscopic method; format: functional, cell-based
# Summary of the method: (§2)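 PC3 cells were kept in DMEM with 10% FBS, penicillin and streptomycin at 37 °C under 5% CO2, and were passaged at least 3 times after thawing. Cells were seeded at 4 × 10^3 to 8 × 10^3 cells/well and left to adhere for 24 h. They were then exposed to 5 µmol/L compound for 48 h. Morphology was viewed by inverted microscope against DMSO-treated controls.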
# K562 [6] = experiment: Induction of morphological changes in human K562 cells assessed as increase in formation of apoptotic bodies at 5 umol/L after 48 hrs by inverted microscopic method; format: functional, cell-based
# Summary of the method: (§3)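 Cells cultured in DMEM/10% FBS at 37 °C, 5% CO2. Exposed 48 h to 5 µmol/L compound alongside DMSO controls. Morphology (cell number, rounding, spacing, apoptotic bodies, spindle shape) observed under an inverted microscope with CCD camera.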
# MDA-MB-231 [7] = experiment: Induction of apoptosis in human MDA-MB-231 cells assessed as spindle like formation at 5 umol/L after 48 hrs by inverted microscopic method; format: functional, cell-based; summary of the method: as §3
# PC-3 [8] = experiment: Induction of apoptosis in human PC3 cells assessed as spindle like formation at 5 umol/L after 48 hrs by inverted microscopic method; format: functional, cell-based; summary of the method: as §3
# PC-3 [9] = experiment: Induction of apoptosis in human PC3 cells assessed as early apoptotic cells at 5 umol/L after 48 hrs by annexin V-FITC/propidium iodide staining based flow cytometry (reference value: 4%); format: functional
# PC-3 [10] = experiment: Induction of apoptosis in human PC3 cells assessed as late apoptotic cells at 5 umol/L after 48 hrs by annexin V-FITC/propidium iodide staining based flow cytometry (reference value: 4.7%); format: functional
# PC-3 [11] = experiment: Induction of apoptosis in human PC3 cells assessed as necrotic cells at 5 umol/L after 48 hrs by annexin V-FITC/propidium iodide staining based flow cytometry (reference value: 4.6%); format: functional
# MDA-MB-231 [12] = experiment: Induction of apoptosis in human MDA-MB-231 cells assessed as viable cells at 5 umol/L after 48 hrs by annexin V-FITC/propidium iodide staining based flow cytometry (reference value: 91.3%); format: functional; settings: MDA-MB-231, 48 h, read-out: Activity
# MDA-MB-231 [13] = experiment: Induction of apoptosis in human MDA-MB-231 cells assessed as early apoptotic cells at 5 umol/L after 48 hrs by annexin V-FITC/propidium iodide staining based flow cytometry (reference value: 3%); format: functional
# K562 [14] = experiment: Induction of apoptosis in human K562 cells assessed as late apoptotic cells at 5 umol/L after 48 hrs by annexin V-FITC/propidium iodide staining based flow cytometry (reference value: 2.3%); format: functional
# HEL [15] = experiment: Induction of apoptosis in HEL cells assessed as late apoptotic cells at 5 umol/L after 48 hrs by annexin V-FITC/propidium iodide staining based flow cytometry (reference value: 1.6 to 3.3%); format: functional, Homo sapiens
# HEL [16] = experiment: Induction of apoptosis in HEL cells assessed as necrotic cells at 5 umol/L after 48 hrs by annexin V-FITC/propidium iodide staining based flow cytometry (reference value: 0.3 to 1%); format: functional, Homo sapiens
# PC-3 [17] = experiment: Cell cycle arrest in human PC3 cells assessed as increase in G1 phase accumulation at 5 umol/L after 48 hrs by propidium iodide staining based flow cytometric method; format: functional
# Summary of the method: (§4)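 Cells grown in DMEM with 10% FBS and penicillin/streptomycin at 37 °C, 5% CO2, and passaged at least 3 times after thawing. Treated 48 h at 5 µmol/L, DMSO-treated controls. Harvested by trypsin, PBS-washed, fixed in ice-cold ethanol, blocked 1 h at 4 °C in 5% BSA/PBS, RNase 1 µg/mL 30 min at 37 °C, PI 20 µg/mL final. Phase percentages read from PI histograms. Mean ± SD, three independent experiments.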
# PC-3 [18] = experiment: Cell cycle arrest in human PC3 cells assessed as decrease in S phase accumulation at 5 umol/L after 48 hrs by propidium iodide staining based flow cytometric method; format: functional; summary of the method: as §4
# PC-3 [19] = experiment: Cell cycle arrest in human PC3 cells assessed as decrease in G2 phase accumulation at 5 umol/L after 48 hrs by propidium iodide staining based flow cytometric method; format: functional; summary of the method: as §4
# MDA-MB-231 [20] = experiment: Cell cycle arrest in human MDA-MB-231 cells assessed as decrease in S phase accumulation at 5 umol/L after 48 hrs by propidium iodide staining based flow cytometric method; format: functional; summary of the method: as §4
# HEL [21] = experiment: Cell cycle arrest in HEL cells assessed as increase in G1 phase accumulation at 5 umol/L after 48 hrs by propidium iodide staining based flow cytometry; format: functional; settings: Homo sapiens; summary of the method: as §4
# HEL [22] = experiment: Cell cycle arrest in HEL cells assessed as decrease in S phase accumulation at 5 umol/L after 48 hrs by propidium iodide staining based flow cytometry; format: functional; settings: Homo sapiens; summary of the method: as §4
# HEL [23] = experiment: Induction of morphological changes in HEL cells assessed as formation of apoptotic bodies at 5 umol/L after 48 hrs by inverted fluorescence microscopic analysis; format: functional, cell-based; settings: Homo sapiens; summary of the method: as §3
# HEL [24] = experiment: Induction of morphological changes in HEL cells assessed as reduction in cell number at 5 umol/L after 48 hrs by inverted fluorescence microscopic analysis; format: functional, cell-based; settings: Homo sapiens; summary of the method: as §3
# MDA-MB-231 [25] = experiment: Induction of morphological changes in human MDA-MB-231 cells assessed as increase in intracellular space at 5 umol/L after 48 hrs by inverted microscopic method; format: functional, cell-based; summary of the method: as §3
# PC-3 [26] = experiment: Induction of morphological changes in human PC3 cells assessed as increase in intracellular space at 5 umol/L after 48 hrs by inverted microscopic method; format: functional, cell-based; summary of the method: as §2
# MDA-MB-231 [27] = experiment: Induction of apoptosis in human MDA-MB-231 cells assessed as effect on cell adherence at 5 umol/L after 48 hrs by inverted microscopic method; format: functional, cell-based; summary of the method: as §3
# PC-3 [28] = experiment: Induction of apoptosis in human PC3 cells assessed as effect on cell adherence at 5 umol/L after 48 hrs by inverted microscopic method; format: functional, cell-based; summary of the method: as §3
# MDA-MB-231 [29] = experiment: Potency index, ratio of compound effect to (E)-2-Hydroxy-4,4-dimethoxy-3,5-diprenylchalcone effect for growth inhibition of human MDA-MB-231 cells; format: functional
structure (smiles),measurement,setting,value
COc1c(CC=C(C)C)cc(C(=O)/C=C/c2cccnc2)c(O)c1CC=C(C)C,inhibition of growth at 5 µM,K562 [1],86.2%
same,Activity,PC-3 [2],Dose-dependent effect
same,IC50,"PC-3 [2]; PC-3, 48 h",2920 nM
same,Activity,K562 [3],Dose-dependent effect
same,IC50,"K562 [3]; K562, 48 h",2640 nM
same,Activity,HEL [4],Dose-dependent effect
same,IC50,HEL [4],1850 nM
same,Activity,PC-3 [5],Active
same,Activity,K562 [6],Active
same,Activity,MDA-MB-231 [7],Active
same,Activity,PC-3 [8],Active
same,Activity,PC-3 [9],1.8%
same,Activity,PC-3 [10],42.7%
same,Activity,PC-3 [11],10.6%
same,viability at 5 µM,MDA-MB-231 [12],35.2%
same,Activity,MDA-MB-231 [13],13.8%
same,Activity,K562 [14],14.6%
same,Activity,HEL [15],7.1%
same,Activity,HEL [16],4.9%
same,Activity,PC-3 [17],Active
same,Activity,PC-3 [18],Active
same,Activity,PC-3 [19],Active
same,Activity,MDA-MB-231 [20],Active
same,Activity,HEL [21],Active
same,Activity,HEL [22],Active
same,Activity,HEL [23],inactive
same,Activity,HEL [24],Active
same,Activity,MDA-MB-231 [25],Active
same,Activity,PC-3 [26],Active
same,Activity,MDA-MB-231 [27],Active
same,Activity,PC-3 [28],Active
same,Ratio,MDA-MB-231 [29],3 - 4
